# A selection: hits, their analogues and other compounds. The true share with any hit is near 1.6%.
# UBC13 inh – blocks human UBC13 polyubiquitin chain formation; P61088; TR-FRET; inhibition, % at 20 µM; hit rate 0.47% among 330,000; AID 485273; in the data active = inhibition above about 45%, passing the limit was not always enough
# Target sequence (P61088 whole entry, looked up): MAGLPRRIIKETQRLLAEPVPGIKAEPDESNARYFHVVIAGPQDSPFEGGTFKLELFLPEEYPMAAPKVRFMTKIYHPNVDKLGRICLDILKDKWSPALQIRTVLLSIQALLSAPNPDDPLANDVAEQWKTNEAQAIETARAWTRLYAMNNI
# Neddyl block – inhibitors of human cullin neddylation | P61081+Q13564 | TR-FRET cullin neddylation, biochemical | calls only at 25 µM | hit rate 0.58% among 360,000 | AID 651699; in the data active = inhibition above about 36%
# Apaf-1 inh – blocks human Apaf-1 apoptosome activity. O14727. hit rate 0.71% among 330,000. inhibition, % at 20 µM. reconstituted apoptosome caspase-3 activity, DEVD-Rh110 fluorescence; active = inhibition of at least 40% at 20 µM;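 note: plate controls were DMSO wells for no effect and DEVD-CHO caspase inhibitor wells for full effect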
#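 Assay system – apoptosome proteins · Medium – Hepes buffer, pH 7.5 · Also added – cytochrome c with DEVD-Rh110 · Timing – 30 min compound preincubation, 50 min activation, room temperature · Detection – Rh110 fluorescence, excitation 480 nm, emission 540 nm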
# RAD54 branch – inhibitors of human RAD54 branch migration; Q92698; RAD54 Holliday junction branch migration, FAM/BHQ fluorescence; inhibition, % at 10.4 µM; hit rate 0.14% among 360,000;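 active = mean normalized replicate activity at least 40 and at least half of replicates scoring 40 or more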;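 note: 0% = median of neutral control wells and 100% = median of positive control wells; inhibitors cause a drop in the FAM fluorescence signal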
# RAD52 anneal inh – inhibitors of human RAD52 DNA annealing; AID 651710; P43351; inhibition, % at 18.7 µM; recombinant RAD52 DNA annealing, FRET fluorescence; hit rate 0.46% among 360,000;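 active = every replicate showing at least 50% inhibition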
# Target sequence (P43351 whole entry, looked up): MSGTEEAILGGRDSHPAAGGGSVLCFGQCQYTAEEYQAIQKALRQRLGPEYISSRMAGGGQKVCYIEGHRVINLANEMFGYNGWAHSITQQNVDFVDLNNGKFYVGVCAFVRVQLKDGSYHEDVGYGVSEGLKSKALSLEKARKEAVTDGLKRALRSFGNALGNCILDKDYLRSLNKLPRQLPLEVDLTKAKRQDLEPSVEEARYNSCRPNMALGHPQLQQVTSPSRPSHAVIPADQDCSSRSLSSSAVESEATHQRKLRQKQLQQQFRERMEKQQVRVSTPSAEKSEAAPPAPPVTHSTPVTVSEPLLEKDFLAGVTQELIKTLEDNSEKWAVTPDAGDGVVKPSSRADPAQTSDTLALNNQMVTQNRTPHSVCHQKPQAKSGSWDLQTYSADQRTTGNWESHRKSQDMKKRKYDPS
# FID counter – counter-screen for HCV NS3 helicase inhibitors: DNA intercalator displacement. DNA fluorescent intercalator displacement, fluorescence. inhibition, % at 7.9 µM. hit rate 0.17% among 290,000; in the data active = inhibition above about 37%;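 note: 0% = vehicle and 100% = reference compound; higher means more ethidium bromide displaced from hairpin DNA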
# Neddyl conf – confirmation of human cullin neddylation inhibitors; shares compounds with Neddyl block; TR-FRET cullin neddylation biochemical assay; calls only at 25 µM; hit rate 13% among 1,800; AID 652217; in the data active = inhibition above about 40%;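 note: neddylation substrate is the cullin 1 ring ligase complex with SKP2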
# An asterisk follows results filed as active; i = inactive; · = not tested or not shown; + = active, no number.
SMILES,UBC13 inh,Neddyl block,Apaf-1 inh,RAD54 branch,RAD52 anneal inh,FID counter,Neddyl conf
COc1ccc2c3c(n(C)c2c1)[C@@H](CO)N(C(=O)c1ccc(F)cc1)CC31CCN(C(C)=O)CC1,·,·,·,·,-0.2,·,·
CCC(=O)N1CC[C@H]2[C@@H]1c1cc(-c3cccc(OC)c3)ccc1N(C)[C@H]2CO,·,·,·,17.2,4.2,·,·
COC(=O)c1ccc(C#Cc2ccccc2)o1,7.0,+,-3.0,5.3,-15.7,-1.2,i
COc1cccc(CNc2ccc3[nH]c(=O)[nH]c3c2)c1OCc1ccc(F)cc1,8.6,+,24.3,-0.9,-18.6,-19.3,i
Cc1ccccc1N(C(=O)c1snc(C(N)=O)c1N)C(C(=O)NC1CCCC1)c1ccco1 (stereo not drawn),28.2,·,14.7,4.8,-16.6,-38.5,·
COc1ccc(NC(=O)N(C)C[C@@H]2Oc3cc(-c4cccc(C(=O)N(C)C)c4)ccc3S(=O)(=O)N([C@@H](C)CO)C[C@@H]2C)cc1,·,·,·,-2.3,14.0,·,·
COc1ccc(Cc2c3cc(OC)c(OC)cc3cc[n+]2C)cc1OC,-12.2,i,17.0,-11.8,·,·,·
O=C(c1cc(Br)ccc1Cl)N1CCN(c2ccc(N3CCOCC3)nn2)CC1,7.5,+,2.9,-4.1,-4.1,·,·
COc1ccc(Nc2nc(-c3ccncc3)nc3ccccc23)cc1,-5.7,+,9.1,-7.7,-14.2,-23.0,i
CC1(C)CC(=O)c2cc(OCC(=O)N3CCN(c4ccccc4F)CC3)ccc2O1,16.9,+,-18.5,-0.4,2.4,-32.8,·
COc1ccc(-c2nn(-c3ccccc3)cc2/C=N/Nc2ccc(Cl)c(C(=O)O)c2)cc1OC,-11.2,+,8.2,·,-15.0,-32.9,i
CNC[C@@H]1Oc2c(cccc2N(C)C)C(=O)N([C@H](C)CO)C[C@H]1C,·,·,·,2.5,-3.5,·,·
CC(=O)Nc1cc(-c2cccc(CO)c2)cn2c(-c3ccc(C(C)=O)cc3)cnc12,·,+,·,5.9,-33.3,·,i
O=C(C1CCCC1)N1CC2(C1)[C@@H](c1ccccc1)[C@H](CO)N2CCC(F)(F)F,·,·,·,·,-6.3,·,·
CCOC(=O)c1cnc2c(C(=O)OC)cccc2c1NCc1ccco1,-6.2,+,4.6,36.7,·,4.9,i
COc1ccc2oc(C(=O)OCC(=O)Nc3ccccc3)c(C)c2c1,7.5,·,3.6,-2.0,-5.2,-15.0,·
Cc1ccc(C(=O)N2CCN(c3ccc(N4CCOCC4)nn3)CC2)cc1,13.1,+,1.9,·,-9.9,·,·
C[C@@H]1CN([C@H](C)CO)C(=O)c2cccc(NS(C)(=O)=O)c2O[C@@H]1CN(C)C(=O)Nc1ccc(F)cc1,·,·,·,-9.8,2.9,·,·
Cc1ccc(-n2nnnc2-c2cccs2)cc1[N+](=O)[O-],-0.6,+,-3.6,·,-9.9,·,i
Cc1ccc(S(=O)(=O)Nc2ccc3c(c2)CC(=O)N([C@@H](C)CO)C[C@H](C)[C@H](CN(C)C(=O)Nc2cccc4ccccc24)O3)cc1,·,·,·,-5.5,-0.7,·,·
CCc1ccccc1NC(=O)NNC(=O)c1ccc2ccccc2c1O,9.8,+,7.0,3.5,-15.0,-12.1,i
O=C(CSc1ccc(-c2ccc(F)cc2)nn1)NCC1CCCO1 (stereo not drawn),-9.4,i,-2.5,3.5,-3.1,-3.5,·
c1ccc(Cn2c(SCc3cn4cccnc4n3)nnc2-c2ccco2)cc1,2.9,+,1.0,-14.6,·,-8.8,i
CCC(=O)N1C[C@H](C)[C@H](OC)CN(C)C(=O)c2cc(NC(=O)NC(C)C)ccc2OC[C@@H]1C,·,·,·,10.2,11.0,·,·
CCCc1[nH]nc2c1C(c1cc(OC)cc(OC)c1)C(C#N)=C(N)O2 (stereo not drawn),-1.3,i,10.3,0.0,·,-5.3,·
SMILES,UBC13 inh,Neddyl block,Apaf-1 inh,RAD54 branch,RAD52 anneal inh,FID counter,Neddyl conf
COc1ccc2c3c(n(C)c2c1)[C@@H](CO)N(C(C)=O)CC31CCN(C(=O)NC(C)C)CC1,·,·,·,·,-3.5,·,·
N#CC1=C(N)Nc2nc3ccccc3n2C1c1ccc(Cl)cc1 (stereo not drawn),-7.6,+,9.0,·,·,-3.9,i
COc1ccc(C2NC(=O)c3ccccc3O2)c(OC)c1OC (stereo not drawn),-0.7,+,14.6,4.5,·,-4.3,i
CC(=O)c1ccc(-c2cnc3c(NC=O)cc(-c4ccc(C(=O)NC5CC5)cc4)cn23)cc1,·,+,·,5.3,-50.9,·,i
O=C1OC(c2ccccc2)=N/C1=C\C=C\c1ccco1,6.0,+,-3.9,·,-30.8,-14.9,i
CCC(NC(=O)c1ccccc1O)c1ccccc1 (stereo not drawn),3.7,+,-13.8,-11.6,·,0.1,i
CCOc1cc(/C=C(/C#N)c2ccc(F)cc2)ccc1OCc1ccc(C(=O)O)o1,-18.0,i,-0.5,-0.8,·,-14.4,·
CCCCCNc1nc(N2CCCC2)c2c(c1C#N)CCN(C)C2,27.0,+,18.2,12.7,·,14.3,i
CC(C)NC(=O)N(C)C[C@@H]1Oc2ccc(NC(=O)Nc3ccc(F)cc3)cc2C(=O)N([C@@H](C)CO)C[C@H]1C,·,·,·,0.0,12.4,·,·
O=C(N[C@@H]1CC[C@H](CCn2cc(-c3ccccn3)nn2)O[C@H]1CO)c1ccc(F)cc1,·,·,·,0.1,-15.1,·,·
O=C(C1CCCC1)N1CC(=O)N2[C@H](CO)[C@@H](c3ccc(-c4ccccc4F)cc3)[C@@H]2C1,·,·,·,·,-12.0,·,·
CC1=NN(c2ccc(Cl)c(C(=O)O)c2)C(=O)/C1=C\c1ccc(-c2ccc(C(=O)O)cc2)o1,·,i,·,·,-40.1,-4.0,·
CCC(=O)N(C)C[C@H]1Oc2cc(C3=CCCC3)ccc2S(=O)(=O)N([C@@H](C)CO)C[C@H]1C,·,·,·,2.3,8.5,·,·
COc1cccc(S(=O)(=O)Nc2ccc3c(c2)[C@@H]2C[C@@H](CC(=O)NCc4ccccc4F)O[C@@H](CO)[C@@H]2O3)c1,·,·,·,9.0,3.5,·,·
CS(=O)(=O)N1Cc2cc(C(=O)NCC3CCCCC3)nc(-c3cccc(-c4cccnc4)c3)c2[C@@H]1CCO,·,·,·,·,-9.1,·,·
Cc1nc2scc(C)n2c(=O)c1S(=O)(=O)NCc1ccccc1Cl,1.4,+,6.6,0.4,-10.6,-9.8,i
Cc1ncc(CC(=O)n2cc(C(=O)c3cc(F)ccc3O)cn2)s1,7.7,+,-12.9,6.4,·,-3.6,i
Cc1ccc(-c2ccc(CCC(=O)O)n2CC2CCCO2)cc1 (stereo not drawn),-1.2,·,-7.5,·,·,-15.9,·
COc1ccccc1-n1c(-c2ccc(NS(C)(=O)=O)cc2)n[nH]c1=S,1.5,+,-18.1,3.8,·,-4.8,i
C[C@@H]1CN([C@@H](C)CO)C(=O)c2cccc(NC(=O)CCCCCC(=O)Nc3ccccc3N)c2O[C@@H]1CN(C)C(=O)Nc1cccc2ccccc12,·,·,·,·,8.6,·,·
CO[C@H]1CN(C)C(=O)c2cc(NC(=O)c3ccc(F)cc3)ccc2OC[C@H](C)N(C(=O)CN(C)C)C[C@@H]1C,·,·,·,5.5,2.8,·,·
COC(=O)Cn1c(CCC(=O)O)ccc1-c1ccccc1,-2.2,+,-7.9,-6.6,-43.3,-20.4,i
CO[C@H]1CN(C)C(=O)c2cc(NC(=O)Nc3ccc(Cl)c(Cl)c3)ccc2OC[C@@H](C)NC[C@@H]1C,·,·,·,14.7,39.2,·,·
CCc1ccc(CN(C)C(=O)c2cc(COc3cccc4cnccc34)on2)cc1,5.9,i,26.1,-12.1,-20.2,-38.9,·

# Bioassay records deposited in PubChem BioAssay by several laboratories.
